Experiments:
[1] = Bi-directional Caco-2 permeability; assay type: in vitro ADME; conditions: human
Procedure, shortened: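 Contract-lab bidirectional Caco-2 permeability. Run as three separate experiments, each with two separate internal control groups.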

[2] = molecular target: T1, Caspase 3 (Homo sapiens, UniProt P42574); test: Reaction Biology caspase panel; assay type: biochemical
T1 sequence (P42574 29-175 limits assumed): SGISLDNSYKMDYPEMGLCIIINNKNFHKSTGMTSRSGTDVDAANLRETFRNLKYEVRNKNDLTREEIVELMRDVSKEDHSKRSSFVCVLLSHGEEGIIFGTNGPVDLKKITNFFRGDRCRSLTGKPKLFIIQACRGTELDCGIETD
T1 sequence (P42574 176-277 limits assumed): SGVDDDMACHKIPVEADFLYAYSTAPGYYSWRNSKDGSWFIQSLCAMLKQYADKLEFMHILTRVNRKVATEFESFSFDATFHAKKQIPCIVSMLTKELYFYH

[3] = molecular target: T2, caspase 1 (Homo sapiens, UniProt P29466); test: Caspase 1 fluorescence assay, Ac-LEHD-AMC substrate, 2 nM enzyme; assay type: biochemical
T2 sequence (P29466 120-297 limits assumed): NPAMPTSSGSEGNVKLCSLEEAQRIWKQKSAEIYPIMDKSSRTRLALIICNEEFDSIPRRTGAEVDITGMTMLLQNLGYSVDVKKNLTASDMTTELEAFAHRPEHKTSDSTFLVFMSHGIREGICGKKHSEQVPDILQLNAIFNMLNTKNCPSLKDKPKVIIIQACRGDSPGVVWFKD
T2 sequence (P29466 317-404 limits assumed): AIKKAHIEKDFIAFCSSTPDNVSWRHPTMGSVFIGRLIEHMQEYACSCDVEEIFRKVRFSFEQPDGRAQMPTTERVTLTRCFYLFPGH
Procedure, shortened: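 Compound added from DMSO as a 12-point duplicate titration (0.65 pM to 57.5 μM) and preincubated 15 min at RT. Then 5 μM Ac-LEHD-AMC final was added and the initial rate followed 20 min at RT (ex 340/em 450 nm). Percent inhibition was taken against median uninhibited and uncatalyzed controls, with a four-parameter Hill fit.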

[4] = molecular target: T3, Caspase 5 (Homo sapiens, UniProt P51878); test: Reaction Biology caspase panel; assay type: biochemical
T3 sequence (P51878 137-327 limits assumed): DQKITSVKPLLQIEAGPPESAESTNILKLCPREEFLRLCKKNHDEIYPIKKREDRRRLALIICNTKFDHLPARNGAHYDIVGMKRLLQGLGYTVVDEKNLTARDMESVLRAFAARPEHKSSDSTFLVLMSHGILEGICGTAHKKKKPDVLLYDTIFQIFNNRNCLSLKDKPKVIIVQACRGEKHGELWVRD
T3 sequence (P51878 347-434 limits assumed): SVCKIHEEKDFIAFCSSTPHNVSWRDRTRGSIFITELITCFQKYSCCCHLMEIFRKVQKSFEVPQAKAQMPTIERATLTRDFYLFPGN

[5] = molecular target: T4, Caspase 4 (Homo sapiens, UniProt P49662); test: Reaction Biology caspase panel; assay type: biochemical
T4 sequence (P49662 81-270 limits assumed): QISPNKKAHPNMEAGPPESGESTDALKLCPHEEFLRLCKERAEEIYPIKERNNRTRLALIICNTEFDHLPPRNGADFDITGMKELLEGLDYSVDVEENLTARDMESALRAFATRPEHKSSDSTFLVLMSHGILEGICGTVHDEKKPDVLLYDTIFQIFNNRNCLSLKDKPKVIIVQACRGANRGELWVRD
T4 sequence (P49662 290-377 limits assumed): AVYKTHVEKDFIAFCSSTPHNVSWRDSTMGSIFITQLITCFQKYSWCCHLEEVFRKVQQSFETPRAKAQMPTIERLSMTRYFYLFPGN

[6] = Plasma protein binding, equilibrium dialysis in 100% plasma; assay type: in vitro ADME, human; conditions: human, plasma (100%)
[7] = Microsomal stability; assay type: in vitro ADME, human; conditions: for microsomal CLint / half-life: human, liver microsomes; for half-life: Microsomal Stability t1/2, human liver microsomes
Procedure, shortened: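 Human microsomal stability, profiled by a contract lab alongside internal control compounds. Includes minus-NADPH and minus-compound control incubations.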

[8] = molecular target: T5, Caspase 6 (Homo sapiens, UniProt P55212); test: Reaction Biology caspase panel; assay type: biochemical
T5 sequence (P55212 24-179 limits assumed): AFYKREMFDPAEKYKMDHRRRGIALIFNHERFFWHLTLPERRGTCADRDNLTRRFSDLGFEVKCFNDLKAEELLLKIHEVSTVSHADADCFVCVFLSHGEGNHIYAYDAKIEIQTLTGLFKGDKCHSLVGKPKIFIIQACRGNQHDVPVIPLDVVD
T5 sequence (P55212 194-293 limits assumed): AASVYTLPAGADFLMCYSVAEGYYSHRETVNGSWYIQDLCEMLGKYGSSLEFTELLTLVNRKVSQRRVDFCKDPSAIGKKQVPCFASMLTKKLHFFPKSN

[9] = molecular target: T6, Caspase 9 (Homo sapiens, UniProt P55211); test: Reaction Biology caspase panel; assay type: biochemical
T6 sequence (P55211 1-315 limits assumed): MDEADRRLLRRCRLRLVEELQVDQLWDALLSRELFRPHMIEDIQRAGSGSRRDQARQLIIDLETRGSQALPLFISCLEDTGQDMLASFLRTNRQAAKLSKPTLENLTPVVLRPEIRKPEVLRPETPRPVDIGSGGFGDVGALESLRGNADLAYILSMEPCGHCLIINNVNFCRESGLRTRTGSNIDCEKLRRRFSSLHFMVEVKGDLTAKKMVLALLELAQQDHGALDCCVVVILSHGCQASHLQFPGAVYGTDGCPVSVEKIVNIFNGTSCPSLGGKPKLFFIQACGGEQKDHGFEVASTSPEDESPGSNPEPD
T6 sequence (P55211 331-416 limits assumed): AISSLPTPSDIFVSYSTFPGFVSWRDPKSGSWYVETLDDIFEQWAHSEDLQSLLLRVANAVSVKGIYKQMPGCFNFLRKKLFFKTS

[10] = molecular target: T7, Caspase 7 (Homo sapiens, UniProt P55210); test: Reaction Biology caspase panel; assay type: biochemical
T7 sequence (P55210 24-198 limits assumed): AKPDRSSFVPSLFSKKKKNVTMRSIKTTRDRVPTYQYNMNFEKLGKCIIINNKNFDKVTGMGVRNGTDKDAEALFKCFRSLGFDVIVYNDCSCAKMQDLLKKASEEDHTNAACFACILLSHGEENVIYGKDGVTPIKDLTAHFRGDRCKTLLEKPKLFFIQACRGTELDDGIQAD
T7 sequence (P55210 207-303 limits assumed): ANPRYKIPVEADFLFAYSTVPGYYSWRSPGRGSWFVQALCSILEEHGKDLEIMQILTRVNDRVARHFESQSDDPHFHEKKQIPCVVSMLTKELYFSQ

[11] = molecular target: T2, caspase 1; test: Reaction Biology caspase panel; assay type: biochemical
[12] = molecular target: T8, Caspase 14 (Homo sapiens, UniProt P31944); test: Reaction Biology caspase panel; assay type: biochemical
T8 sequence (P31944 6-146 limits assumed): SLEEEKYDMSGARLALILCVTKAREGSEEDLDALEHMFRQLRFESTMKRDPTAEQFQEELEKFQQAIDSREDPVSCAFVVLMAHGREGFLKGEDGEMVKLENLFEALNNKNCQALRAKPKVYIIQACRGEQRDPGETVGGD
T8 sequence (P31944 153-242 limits assumed): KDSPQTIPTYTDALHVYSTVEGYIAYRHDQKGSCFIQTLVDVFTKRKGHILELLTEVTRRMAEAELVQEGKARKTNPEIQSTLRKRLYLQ

[13] = molecular target: Caspase 8 (Homo sapiens, UniProt Q14790); test: Reaction Biology caspase panel; assay type: biochemical
[14] = molecular target: T9, Caspase 10 (Homo sapiens, UniProt Q92851); test: Reaction Biology caspase panel; assay type: biochemical
T9 sequence (Q92851 220-415 limits assumed): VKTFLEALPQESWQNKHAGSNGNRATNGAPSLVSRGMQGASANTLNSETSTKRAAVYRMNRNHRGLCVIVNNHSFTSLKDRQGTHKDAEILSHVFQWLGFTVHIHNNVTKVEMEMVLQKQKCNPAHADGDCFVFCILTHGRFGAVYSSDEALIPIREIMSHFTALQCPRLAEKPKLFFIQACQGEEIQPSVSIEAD
T9 sequence (Q92851 416-521 limits assumed): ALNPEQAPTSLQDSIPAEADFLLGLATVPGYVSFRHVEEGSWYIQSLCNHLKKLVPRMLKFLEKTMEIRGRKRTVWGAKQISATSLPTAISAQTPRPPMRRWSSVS

[15] = Aqueous degradation study by LCMS over 96 hours; assay type: physicochemical; conditions: for aqueous stability (in words): up to 96 hours
[16] = molecular target: Pgp (Homo sapiens, UniProt P08183); test: Caco-2 permeability in the presence of verapamil; assay type: in vitro ADME; conditions: Caco-2 control experiment with verapamil
Chain of Pgp (P08183 whole entry): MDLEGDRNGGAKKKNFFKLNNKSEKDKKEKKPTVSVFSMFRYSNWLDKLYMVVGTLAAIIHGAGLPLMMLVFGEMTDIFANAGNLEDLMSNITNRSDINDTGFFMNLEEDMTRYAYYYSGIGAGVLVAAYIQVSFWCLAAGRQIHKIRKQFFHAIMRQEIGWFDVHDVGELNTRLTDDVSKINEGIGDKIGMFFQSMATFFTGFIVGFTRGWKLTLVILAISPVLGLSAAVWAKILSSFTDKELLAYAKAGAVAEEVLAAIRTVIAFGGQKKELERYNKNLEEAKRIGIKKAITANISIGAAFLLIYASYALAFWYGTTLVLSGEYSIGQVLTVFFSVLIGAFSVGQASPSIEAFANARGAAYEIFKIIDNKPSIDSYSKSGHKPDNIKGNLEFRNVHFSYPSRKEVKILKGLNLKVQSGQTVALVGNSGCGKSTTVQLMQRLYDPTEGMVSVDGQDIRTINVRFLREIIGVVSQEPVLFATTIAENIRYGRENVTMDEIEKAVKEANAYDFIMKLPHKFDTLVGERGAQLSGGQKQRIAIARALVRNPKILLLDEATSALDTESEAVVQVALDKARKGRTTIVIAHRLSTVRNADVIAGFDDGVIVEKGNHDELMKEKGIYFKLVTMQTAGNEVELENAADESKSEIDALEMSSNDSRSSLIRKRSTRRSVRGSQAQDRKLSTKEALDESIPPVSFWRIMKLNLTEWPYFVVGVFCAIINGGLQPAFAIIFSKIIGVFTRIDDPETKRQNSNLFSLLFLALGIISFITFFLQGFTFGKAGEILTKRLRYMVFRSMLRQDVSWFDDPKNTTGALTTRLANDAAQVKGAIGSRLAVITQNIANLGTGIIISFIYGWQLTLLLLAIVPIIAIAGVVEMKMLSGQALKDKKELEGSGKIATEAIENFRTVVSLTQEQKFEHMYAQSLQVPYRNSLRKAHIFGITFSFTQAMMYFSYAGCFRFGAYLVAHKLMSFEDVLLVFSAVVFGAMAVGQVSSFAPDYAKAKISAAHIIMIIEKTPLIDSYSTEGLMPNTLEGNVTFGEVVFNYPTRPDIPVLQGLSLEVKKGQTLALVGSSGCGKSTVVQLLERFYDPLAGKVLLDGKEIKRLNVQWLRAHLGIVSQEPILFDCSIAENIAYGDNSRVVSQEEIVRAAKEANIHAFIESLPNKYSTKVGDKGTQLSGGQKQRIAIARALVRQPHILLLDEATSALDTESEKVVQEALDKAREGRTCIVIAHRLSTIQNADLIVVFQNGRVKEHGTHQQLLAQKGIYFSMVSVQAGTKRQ

Chain of Caspase 8 (Q14790 217-374 limits assumed): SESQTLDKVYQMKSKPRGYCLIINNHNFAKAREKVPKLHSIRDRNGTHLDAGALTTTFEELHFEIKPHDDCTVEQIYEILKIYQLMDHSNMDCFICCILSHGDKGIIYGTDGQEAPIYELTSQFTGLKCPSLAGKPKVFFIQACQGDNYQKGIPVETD
Chain of Caspase 8 (Q14790 385-479 limits assumed): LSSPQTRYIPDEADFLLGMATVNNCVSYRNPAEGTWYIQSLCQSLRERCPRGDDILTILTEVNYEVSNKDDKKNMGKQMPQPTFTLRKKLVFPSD

SMILES	Papp A→B [1]	Papp B→A [1]	IC50 [2]	IC50 [3]	IC50 [4]	IC50 [5]	fraction unbound [6]	microsomal CLint [7]	half-life [7]	IC50 [8]	IC50 [9]	IC50 [10]	IC50 [11]	IC50 [12]	IC50 [13]	IC50 [14]	aqueous stability (in words) ([15]; acidic (pH 2))	aqueous stability (in words) ([15]; basic (pH 8))	aqueous stability (in words) ([15]; neutral (pH 7))	substrate for Pgp efflux [16]	also measured
CC(C)(C)[C@H](NC(=O)c1ccc(N)c(Cl)c1)C(=O)N1CCC[C@H]1C(=O)N[C@H](C#N)CC(=O)O [Compound 4, (S)-3-((S)-1-((S)-2-(4-amino-3-chlorobenzamido)-3,3-dimethylbutanoyl)pyrrolidine-2-carboxamido)-3-cyanopropanoic acid]	0.144 ×10⁻⁶ cm/s	0.06 ×10⁻⁶ cm/s	> 10 µM	0.316 nM	3.6 nM	13.8 nM	0.431	10.3 µL/min/mg	134 min	> 10 µM	2.17 nM	> 10 µM	0.023 nM	0.801 µM	0.0252 µM	0.0897 µM	moderate to good	exceedingly stable	moderate to good	–	Ki [3]: 0.4 nM; degradation ([15]; acidic (pH 2), after 72 hours): 50%; degradation ([15]; neutral (pH 7), after 72 hours): 50%
CCO[C@@H]1OC(=O)C[C@@H]1NC(=O)[C@@H]1CCCN1C(=O)[C@@H](NC(=O)c1ccc(N)c(Cl)c1)C(C)(C)C [Compound 1, reference compound]	0.797 ×10⁻⁶ cm/s	32.7 ×10⁻⁶ cm/s	–	–	–	–	0.006	0.147 µL/min/mg	–	–	–	–	–	–	–	–	–	–	moderate degradation	substrates for Pgp efflux	Microsomal Stability t1/2 ([7]; human liver microsomes, listed as VX-765): 6.549 days; degradation ([15]; pH 2, after 3.5 hours): 40%; compound decomposed ([15]; water (pH 7), after 48 hours): over 50%
CC(=O)N[C@@H](CC(=O)O)C(=O)N[C@@H](CCC(=O)O)C(=O)N[C@H](C(=O)N[C@H](C=O)CC(=O)O)C(C)C [Ac-DEVD-CHO, reference compound]	–	–	–	–	–	–	–	–	–	0.122 µM	–	0.00354 µM	–	–	–	–	–	–	–	–	–
CCOC(=O)C[C@@H](C#N)NC(=O)[C@@H]1CCCN1C(=O)[C@@H](NC(=O)c1ccc(N)c(Cl)c1)C(C)(C)C [Compound 3, (S)-ethyl 3-((S)-1-((S)-2-(4-amino-3-chlorobenzamido)-3,3-dimethylbutanoyl)pyrrolidine-2-carboxamido)-3-cyanopropanoate]	0.445 ×10⁻⁶ cm/s	9.59 ×10⁻⁶ cm/s	> 10 µM	145 nM	1570 nM	> 10000 nM	0.071	27.4 µL/min/mg	50.7 min	> 10 µM	1610 nM	> 10 µM	43.4 nM	> 10 µM	> 10 µM	> 10 µM	exceptionally stable	–	exceptionally stable	substrates for Pgp efflux	degradation in liver microsomes without NADPH ([7]; without NADPH as a cofactor): slight degree of degradation; degradation (in words) ([15]; basic (pH 8), after 22 hours): fully degraded
CC(C)(C)[C@H](NC(=O)c1ccc(N)c(Cl)c1)C(=O)N1CCC[C@H]1C(=O)N[C@H](C#N)Cc1nnn[nH]1 [Compound 16, (S)-1-((S)-2-(4-amino-3-chlorobenzamido)-3,3-dimethylbutanoyl)-N-((S)-1-cyano-2-(1H-tetrazol-5-yl)ethyl)pyrrolidine-2-carboxamide]	0.13 ×10⁻⁶ cm/s	0.193 ×10⁻⁶ cm/s	> 10 µM	20.4 nM	1300 nM	1380 nM	0.243	9.38 µL/min/mg	148 min	> 10 µM	91.5 nM	> 10 µM	2.58 nM	> 10 µM	> 10 µM	> 10 µM	resistant to degradation	resistant to degradation	resistant to degradation	–	–

Reference: paper PMC3062473 (ChemMedChem, 2010)
